Results: ChEMBL document CHEMBL1123757, “Selective thromboxane synthetase inhibitors and antihypertensive agents. New derivatives of 4-hydrazino-5H-pyridazino[4,5-b]indole, 4-hydrazinopyridazino[4,5-a]indole, and related compounds” (J Med Chem, 1987)

Tests used:
Homo sapiens [1] = organism: Homo sapiens; test: In vitro inhibition of platelet aggregation induced by ADP-II (PRP incubated for 60 minutes at 37 degree C) at 10e-5 M; format: functional; settings: 1 h
Procedure, shortened: (§1)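 Human venous blood anticoagulated with 3.8% sodium citrate (1:9). PRP from centrifugation at 800 rpm for 10 min at room temperature. Count adjusted with PPP to […]. Compound in saline with 10% ethylene glycol is added to PRP and incubated at 37 °C before the agonist. Agonists: ADP 2×10^-5 M, AA 0.6 mM, PGH2 2.8 μM, adrenaline 0.6 μM. Born absorbance aggregometry; n = 5.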

Rattus norvegicus [2] = test: Antihypertensive activity in spontaneously hypertensive rats (SHR) measured by percentage fall in arterial pressure (AP) at 5 mg/kg administered intraperitoneally at 1 h; format: functional, Artery; settings: route intraperitoneal
Procedure, shortened: (§2)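 Unanesthetized Okamoto-strain SHR, male and female, 8 weeks old, 300–350 g, systolic pressure ≥190 mmHg, heart rate 400–650 beats/min; five animals per dose. Given ip at 2.5 mL/kg, dissolved or suspended in normal saline or saline with 0.2% (carboxymethyl)cellulose and 1.0% Tween 80. Tail AP and CR recorded by mechanical transduction at set times; reported as percentage fall from control.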

Cavia porcellus [3] = test: Ex vivo inhibition of platelet aggregation induced by ADP-II at 100 mg/kg; format: functional
Procedure, shortened: (§3)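 Fasted male or female guinea pigs (250–300 g, five per group) dosed orally in normal saline or saline with 0.2% (carboxymethyl)cellulose/1.0% Tween 80; controls given vehicle. Under ether, cardiac blood collected into 3.8% citrate. PRP adjusted to […] and aggregation induced by ADP (second wave) or AA, read by absorbance aggregometry. PGE2 and TXB2 measured by RIA.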

Cavia porcellus [4] = test: Ex vivo inhibition of platelet aggregation induced by AA at 100 mg/kg; format: functional; procedure, shortened: as §3
Rattus norvegicus [5] = test: Antihypertensive activity in spontaneously hypertensive rats (SHR) measured by percentage fall in arterial pressure (AP) at 25 mg/kg administered intraperitoneally at 3 h; format: functional, Artery; settings: route intraperitoneal; procedure, shortened: as §2
Homo sapiens [6] = organism: Homo sapiens; test: In vitro inhibition of platelet aggregation induced by DD (PRP incubated for 5 minutes at 37 degree C) at 10e-5 M; format: functional; procedure, shortened: as §1
Cavia porcellus [7] = test: Effect on thromboxane synthetase activity (ex vivo) at 100 mg/kg expressed as percent increase in TXB2; format: functional; procedure, shortened: as §3
Rattus norvegicus [8] = test: Antihypertensive activity in spontaneously hypertensive rats (SHR) measured by percentage fall in arterial pressure (AP) at 25 mg/kg administered perorally at 3 h; format: functional, Artery; settings: route oral
Procedure, shortened: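 Oral dosing at 2.5 mL/kg to unanesthetized male and female Okamoto-strain SHR (8 weeks old, 300–350 g, systolic pressure ≥190 mmHg, heart rate 400–650 beats/min), five per dose. Vehicle was normal saline or saline with 0.2% (carboxymethyl)cellulose and 1.0% Tween 80. AP measured on the tail by mechanical transduction at set times; expressed as percentage fall from control.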

Rattus norvegicus [9] = test: Antihypertensive activity in spontaneously hypertensive rats (SHR) measured by percentage fall in arterial pressure (AP) at 5 mg/kg administered intraperitoneally at 24 h; format: functional, Artery; settings: route intraperitoneal; procedure, shortened: as §2
Homo sapiens [10] = organism: Homo sapiens; test: In vitro inhibition of platelet aggregation induced by AA (PRP incubated for 60 minutes at 37 degree C) at 10e-5 M; format: functional; settings: 1 h; procedure, shortened: as §1
Rattus norvegicus [11] = test: Antihypertensive activity in spontaneously hypertensive rats (SHR) measured by percentage fall in arterial pressure (AP) at 25 mg/kg administered intraperitoneally at 1 h; format: functional, Artery; settings: route intraperitoneal; procedure, shortened: as §2
Rattus norvegicus [12] = test: Antihypertensive activity in spontaneously hypertensive rats (SHR) measured by percentage fall in cardiac rhythm (CR) at 25 mg/kg administered perorally at 5 h; format: functional, Heart; settings: route oral
Procedure, shortened: (§4)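 Conscious SHR (Okamoto strain), 8 weeks old, male and female, 300–350 g, systolic BP ≥190 mmHg, CR 400–650 beats/min. Given ip or po at 2.5 mL/kg in normal saline or saline with 0.2% (carboxymethyl)cellulose and 1.0% Tween 80. Tail AP and CR recorded by mechanical transduction at 1, 3, 5 and 24 h, five animals per dose. Effect expressed as % fall versus control.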

Rattus norvegicus [13] = test: Antihypertensive activity in spontaneously hypertensive rats (SHR) measured by percentage fall in cardiac rhythm (CR) at 25 mg/kg administered perorally at 3 h; format: functional, Heart; settings: route oral; procedure, shortened: as §4
Rattus norvegicus [14] = test: Percent fall in systolic blood pressure, directly measured on carotid (iv on the jugular vein) of spontaneously hypertensive rats at 1 mg/kg after 15 minutes; format: functional, Artery
Procedure, shortened: (§5)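 Anesthetized (sodium pentobarbital, 70 mg/kg) male and female Okamoto SHR, 8 weeks old, 300–350 g. Given iv into the jugular vein in normal saline. Arterial pressure and cardiac rhythm are recorded directly from the carotid by polygraph at set times after dosing. Each is expressed as percent change from the pre-dose control value.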

Rattus norvegicus [15] = test: Percent fall in systolic blood pressure, directly measured on carotid (iv on the jugular vein) of spontaneously hypertensive rats at 1 mg/kg after 240 minutes; format: functional, Artery; procedure, shortened: as §5
[16] = Effect on PGI-2 release from rat aortic tissue at a final concentration of 10e -4 for an incubation time of 25 minutes; format: functional
Procedure, shortened: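 Female Wistar rats (200–220 g) received heparin 200 IU/kg ip and were killed 10 min later. Aortic pieces of about 25 mm² were washed in ice-cold oxygenated Krebs–Henseleit buffer, then incubated in 1 mL buffer at 37 °C. Compound at 10^-4 M final was added 10 min before tissue transfer. PGI2 release was read as antiaggregatory activity of the incubate on ADP (2×10^-6 M)-induced human PRP aggregation and by 6-keto-PGF1α RIA. n = 4.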

Rattus norvegicus [17] = test: Percent fall in systolic blood pressure, directly measured on carotid (iv on the jugular vein) of spontaneously hypertensive rats at 1 mg/kg after 5 minutes; format: functional, Artery; procedure, shortened: as §5
Rattus norvegicus [18] = test: Percent fall in systolic blood pressure, directly measured on carotid (iv on the jugular vein) of spontaneously hypertensive rats at 1 mg/kg after 180 minutes; format: functional, Artery; procedure, shortened: as §5
Rattus norvegicus [19] = test: Antihypertensive activity in spontaneously hypertensive rats (SHR) measured by percentage fall in cardiac rhythm (CR) at 5 mg/kg administered intraperitoneally at 1 h; format: functional, Heart; settings: route intraperitoneal; procedure, shortened: as §4
Rattus norvegicus [20] = test: Antihypertensive activity in spontaneously hypertensive rats (SHR) measured by percentage fall in cardiac rhythm (CR) at 5 mg/kg administered intraperitoneally at 3 h; format: functional, Heart; settings: route intraperitoneal; procedure, shortened: as §4
Homo sapiens [21] = organism: Homo sapiens; test: In vitro inhibition of platelet aggregation induced by PGH-2 (PRP incubated for 60 minutes at 37 degree C) at 10e-5 M; format: functional; settings: 1 h; procedure, shortened: as §1
Rattus norvegicus [22] = test: Antihypertensive activity in spontaneously hypertensive rats (SHR) measured by percentage fall in arterial pressure (AP) at 5 mg/kg administered intraperitoneally at 3 h; format: functional, Artery; settings: route intraperitoneal; procedure, shortened: as §2
Rattus norvegicus [23] = test: Antihypertensive activity in spontaneously hypertensive rats (SHR) measured by percentage fall in cardiac rhythm (CR) at 5 mg/kg administered intraperitoneally at 5 h; format: functional, Heart; settings: route intraperitoneal; procedure, shortened: as §4
Rattus norvegicus [24] = test: Antihypertensive activity in spontaneously hypertensive rats (SHR) measured by percentage fall in cardiac rhythm (CR) at 25 mg/kg administered intraperitoneally at 5 h; format: functional, Heart; settings: route intraperitoneal; procedure, shortened: as §4
Rattus norvegicus [25] = test: Antihypertensive activity in spontaneously hypertensive rats (SHR) measured by percentage fall in arterial pressure (AP) at 5 mg/kg administered intraperitoneally at 5 h; format: functional, Artery; settings: route intraperitoneal; procedure, shortened: as §2

COc1ccc2[nH]c3c(NN)nncc3c2c1.Cl
inhibition at 10 µM (Homo sapiens [1]): 100% | Decrease in AP (Rattus norvegicus [2]): 50% | inhibition in vivo at 100 mg/kg (Cavia porcellus [3]): 100% | inhibition in vivo at 100 mg/kg (Cavia porcellus [4]): 100% | Decrease in AP (Rattus norvegicus [5]): 57% | inhibition at 10 µM (Homo sapiens [6]): 100% | inhibition in vivo at 100 mg/kg (Cavia porcellus [7]): 95% | Decrease in AP (Rattus norvegicus [8]): 40% | Decrease in AP (Rattus norvegicus [9]): 9% | inhibition at 10 µM (Homo sapiens [10]): 100% | Decrease in AP (Rattus norvegicus [11]): 58% | Decrease in CR (Rattus norvegicus [12]): -14% | Decrease in CR (Rattus norvegicus [13]): -14% | Decrease in blood pressure (Rattus norvegicus [14]): 40% | Decrease in blood pressure (Rattus norvegicus [15]): 30% | Inhibition [16]: 45% | Decrease in blood pressure (Rattus norvegicus [17]): 30% | Decrease in blood pressure (Rattus norvegicus [18]): 36% | Decrease in CR (Rattus norvegicus [19]): -9% | Decrease in CR (Rattus norvegicus [20]): -8% | inhibition at 10 µM (Homo sapiens [21]): 100% | Decrease in AP (Rattus norvegicus [22]): 35% | Decrease in CR (Rattus norvegicus [23]): -6% | Decrease in CR (Rattus norvegicus [24]): 24% | Decrease in AP (Rattus norvegicus [25]): 26%
